For series [1], the species on record is Homo sapiens. The experiment in a line: Binding affinity to human […] fibril assessed as intrinsic fluorescence intensity.
For series [2], the species on record is Homo sapiens. The experiment in a line: Binding affinity to human insulin fibril assessed as intrinsic fluorescence intensity.
Series [3] concerns the target T1, Amyloid-beta precursor protein (Homo sapiens, UniProt P05067). Description: Binding affinity to human amyloid beta (1 to 42) fibril assessed as intrinsic fluorescence intensity.
The species entered for series [4] is Homo sapiens. The experiment in a line: Binding affinity to human […] fibril assessed as increase in intrinsic fluorescence intensity at 2.25 uM relative to equimolar monomeric specie.
Series [5] is filed under the species Homo sapiens. The experiment in a line: Binding affinity to human insulin fibril assessed as increase in intrinsic fluorescence intensity at 2.25 uM relative to equimolar monomeric specie.
Series [6] addresses T1, Amyloid-beta precursor protein. Description: Binding affinity to human amyloid beta (1 to 42) fibril assessed as increase in intrinsic fluorescence intensity at 2.25 uM relative to equimolar monomeric specie.
Series [7] can be described thus: Binding affinity to human insulin fibril by fluorescence intensity assay. Put shortly:
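Fibrils grown from human insulin (3 mg/mL, Tris-HCl 50 mM pH 3), E. coli-expressed human α-syn (3 mg/mL, pH 7.4) or Aβ(1–42) (0.5 mg/ml, 1% NH4OH). Fibril level taken as supernatant protein depletion. Fixed fibrils (3.5–11.35) titrated with ligand (DMSO stock diluted into 50 mM Tris-HCl pH 7.4). Plate-reader intensity read at each ligand's maximal excitation/emission wavelengths, dye blanks subtracted. Kd from single-site saturation fit.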

The target of series [8] is T1, Amyloid-beta precursor protein. Description: Binding affinity to human amyloid beta (1 to 42) fibril by fluorescence intensity assay. Put shortly:
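Fibrils grown from human insulin (3 mg/mL, Tris-HCl 50 mM pH 3), E. coli-expressed human α-syn (3 mg/mL, pH 7.4) or Aβ(1–42) (0.5 mg/ml, 1% NH4OH). Fibril level taken as supernatant protein depletion. Plate-reader intensity read at each ligand's maximal excitation/emission wavelengths, dye blanks subtracted. Kd from single-site saturation fit.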

The next series has as its target Insulin (Homo sapiens) (UniProt P01308). The experiment in a line: Binding affinity to human insulin monomer by fluorescence intensity assay.
For series [9], the target named is T1, Amyloid-beta precursor protein. The experiment in a line: Binding affinity to human amyloid beta (1 to 42) monomer by fluorescence intensity assay.
The target in another series is Albumin (Bos taurus, UniProt P02769). The experiment in a line: Binding affinity to bovine serum albumin by fluorescence intensity assay. Particulars: cattle, isolated protein. The series is classed as ADME. Put shortly:
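BSA titrated with increasing ligand concentrations in 50 mM Tris-HCl pH 7.4, in the same way as the fibril assays. Intrinsic fluorescence intensity was read on a plate reader with dye-blank background subtracted. Kd came from a single-site saturation curve fit.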

Series [10] concerns the target Alpha-synuclein (Homo sapiens) (UniProt P37840). Description: Binding affinity to human alpha-synuclein fibril by fluorescence intensity assay.
Series [11] has the same target. The experiment in a line: Binding affinity to human alpha-synuclein monomer expressed in Escherichia coli BL21 by fluorescence intensity assay.

Activity calls are given as the source filed them. The calls are words filed in the database; no cut-off is given here.

T1 sequence (P05067 whole entry): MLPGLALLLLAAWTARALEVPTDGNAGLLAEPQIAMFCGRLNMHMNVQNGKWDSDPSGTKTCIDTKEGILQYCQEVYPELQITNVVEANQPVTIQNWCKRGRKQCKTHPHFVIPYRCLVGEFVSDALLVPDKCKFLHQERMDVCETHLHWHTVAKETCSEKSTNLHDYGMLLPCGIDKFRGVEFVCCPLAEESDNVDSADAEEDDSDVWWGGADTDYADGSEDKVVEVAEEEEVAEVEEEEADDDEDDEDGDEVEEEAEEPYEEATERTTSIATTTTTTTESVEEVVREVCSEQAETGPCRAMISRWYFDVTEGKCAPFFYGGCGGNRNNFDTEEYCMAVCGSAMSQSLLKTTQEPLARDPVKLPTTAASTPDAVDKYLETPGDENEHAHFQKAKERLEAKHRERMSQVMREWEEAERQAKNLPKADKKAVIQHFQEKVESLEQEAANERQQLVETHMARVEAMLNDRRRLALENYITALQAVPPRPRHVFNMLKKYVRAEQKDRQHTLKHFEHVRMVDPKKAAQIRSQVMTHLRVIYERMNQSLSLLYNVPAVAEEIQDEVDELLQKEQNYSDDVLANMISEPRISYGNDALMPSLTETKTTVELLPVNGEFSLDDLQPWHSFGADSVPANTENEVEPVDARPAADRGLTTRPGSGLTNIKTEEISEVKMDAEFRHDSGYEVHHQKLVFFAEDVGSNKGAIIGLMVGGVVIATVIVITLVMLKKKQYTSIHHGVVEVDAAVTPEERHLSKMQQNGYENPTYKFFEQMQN
Chain of Insulin (Homo sapiens) (P01308 whole entry): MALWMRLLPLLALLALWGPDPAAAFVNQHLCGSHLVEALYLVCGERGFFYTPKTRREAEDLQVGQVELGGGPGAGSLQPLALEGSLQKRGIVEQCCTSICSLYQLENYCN
Chain of Albumin (P02769 whole entry): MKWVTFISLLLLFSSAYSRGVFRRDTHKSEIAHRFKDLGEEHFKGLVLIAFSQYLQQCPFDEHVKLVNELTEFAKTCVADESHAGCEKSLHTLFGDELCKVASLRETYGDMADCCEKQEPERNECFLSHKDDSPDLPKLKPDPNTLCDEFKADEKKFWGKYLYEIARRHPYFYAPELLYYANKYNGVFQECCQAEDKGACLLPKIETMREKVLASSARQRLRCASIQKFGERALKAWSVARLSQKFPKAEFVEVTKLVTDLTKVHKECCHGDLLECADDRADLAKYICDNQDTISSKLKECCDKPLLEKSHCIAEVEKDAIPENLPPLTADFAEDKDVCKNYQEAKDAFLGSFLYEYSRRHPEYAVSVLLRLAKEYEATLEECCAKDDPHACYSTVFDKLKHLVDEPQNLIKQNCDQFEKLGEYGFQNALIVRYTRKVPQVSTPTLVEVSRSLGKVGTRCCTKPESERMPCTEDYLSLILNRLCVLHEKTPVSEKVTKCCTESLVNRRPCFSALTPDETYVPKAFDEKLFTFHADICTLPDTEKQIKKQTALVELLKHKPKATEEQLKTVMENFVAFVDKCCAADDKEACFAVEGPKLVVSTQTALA

For `CN(CCF)c1ccc(/C=C/c2nc3ccccc3n2C)cc1`, the outcome (in the series listed under Homo sapiens [1]; in the series filed under Homo sapiens [2]; in [3]) was Active. Further, the values for the fold change (FC) (in the series listed under Homo sapiens [4]; in the series filed under Homo sapiens [5]; in series [6]) were 2.23, 3.63 and 5.17, respectively. The Kd was found to be 1.22 µM⁻¹ in [7], 5.19 µM⁻¹ in [8] and 1.81 µM⁻¹ in series [10]. For the same molecule, the outcome (on Insulin (Homo sapiens); in [9]; in [11]) was inactive. In addition, the Activity entry at Albumin is listed as “Not Active”.
Turning to `CN(CCF)c1ccc(/C=C\c2nc3ccccc3[nH]2)cc1`, the outcome (in the series filed under Homo sapiens [1]; in the series filed under Homo sapiens [2]; in series [3]) was Active. Besides, the result (on Insulin (Homo sapiens); in series [9]; in [11]) was inactive. The Activity entry on Albumin is given as “Not Active”.
`CN(CCF)c1ccc(/C=C\c2nc3ccccc3o2)cc1`: the outcome (in the series filed under Homo sapiens [1]; in the series listed under Homo sapiens [2]; in series [3]) was Active. Besides, the fold change (FC) was found to be 1.63 in the series filed under Homo sapiens [4], 1.6 in the series listed under Homo sapiens [5] and 1.28 in series [6]. For the same molecule, the Kd in series [7] amounted to 3.24 µM⁻¹; in series [8] it was 5.99 µM⁻¹; in series [10], 7.43 µM⁻¹. For the same molecule, the result (on Insulin (Homo sapiens); in series [9]; in series [11]) was inactive. Also, the Activity entry on Albumin is listed as “Not Active”.
On to `CN(CCF)c1ccc(/C=C/c2nc3ccccc3s2)cc1`, for which the outcome (in the series filed under Homo sapiens [1]; in the series filed under Homo sapiens [2]; in series [3]) was Active. The fold change (FC) came to 4.48 in the series listed under Homo sapiens [4], 3.3 in the series listed under Homo sapiens [5] and 7.41 in series [6]. The Kd in series [7] stood at 1.79 µM⁻¹; in [8], 10.67 µM⁻¹; in series [10], 1.38 µM⁻¹. In addition, the outcome (at Insulin (Homo sapiens); in series [9]; in series [11]) was inactive. Besides, the Activity entry at Albumin is on record as “Not Active”.
`CN(CCF)c1ccc(/C=C\c2nc3ccccc3n2C)cc1`: the outcome (in the series listed under Homo sapiens [1]; in the series filed under Homo sapiens [2]; in series [3]) was Active. Besides, the fold change (FC) in the series filed under Homo sapiens [4] is 2.84; in the series filed under Homo sapiens [5], 2.84; in series [6] it was 5.9. The Kd in series [7] turned out to be 3.86 µM⁻¹; in series [8], 3.52 µM⁻¹; in series [10], 1.85 µM⁻¹. The result (on Insulin (Homo sapiens); in series [9]; in series [11]) was inactive. The Activity entry at Albumin was “Not Active”.
As to `CN(CCF)c1ccc(/C=C\c2nc3ccccc3s2)cc1`, the result (in the series listed under Homo sapiens [1]; in the series filed under Homo sapiens [2]; in [3]) was Active. The fold change (FC) in the series listed under Homo sapiens [4] stood at 9.48; in the series filed under Homo sapiens [5], 2.98; in series [6] it was 11.3. Besides, the results for the Kd in series [7], in series [8] and in [10] were 8.59 µM⁻¹, 23.96 µM⁻¹ and 7.35 µM⁻¹, respectively. For the same molecule, the result (at Insulin (Homo sapiens); in series [9]; in series [11]) was inactive. In addition, the Activity entry on Albumin is recorded as “Not Active”.
`CN(CCF)c1ccc(/C=C/c2nc3ccccc3[nH]2)cc1`: the result (in the series filed under Homo sapiens [1]; in the series filed under Homo sapiens [2]; in series [3]) was Active. The figures for the fold change (FC) (in the series listed under Homo sapiens [4]; in the series listed under Homo sapiens [5]; in [6]) were 4.5, 2.49 and 2.71, respectively. Moreover, the values for the Kd in [7], in series [8] and in series [10] were 1.54 µM⁻¹, 3.63 µM⁻¹ and 3.31 µM⁻¹, respectively. Also, the result (on Insulin (Homo sapiens); in series [9]; in series [11]) was inactive. Moreover, the Activity entry at Albumin is given as “Not Active”.
In turn, `Cc1ccc2c(c1)sc(-c1ccc(N(C)C)cc1)[n+]2C.[Cl-]` [THIOFLAVIN T] displayed a Kd in [7] of 2.54 µM⁻¹.
With `CN(CCF)c1ccc(/C=C/c2nc3ccccc3o2)cc1`, the outcome (in the series filed under Homo sapiens [1]; in the series listed under Homo sapiens [2]; in series [3]) was Active. In addition, the fold change (FC) stood at 1.98 in the series listed under Homo sapiens [4], 1.98 in the series listed under Homo sapiens [5] and 2.69 in series [6]. Also, the Kd was 2.28 µM⁻¹ in [7], 4.48 µM⁻¹ in series [8] and 3.24 µM⁻¹ in series [10]. The result (on Insulin (Homo sapiens); in series [9]; in series [11]) was inactive. Moreover, the Activity result on Albumin is “Not Active”.

The record behind these values is ChEMBL document CHEMBL1926592, “Synthesis and in vitro evaluation of fluorinated styryl benzazoles as amyloid-probes” (Bioorg Med Chem, 2011).
